Screens (PubChem BioAssay)
A selection: hits, their analogues and other compounds. The true share with any hit is near 2.9%.
DENV2 CPE: protects cells from dengue virus 2 cytopathic effect | 1.7% of 350,000 active | DENV2-infected cells, cytopathic effect rescue, plate reader | CPE inhibition, % at 9.99 µM; in the data active = CPE inhibition above about 20%, passing the limit was not always enough; inconclusive = no clear call, values can overlap the other calls; tested in BHK-21 cells
SIRT5 inh: inhibitors of human sirtuin-5 desuccinylase; Q9NXA8; Purified SirT5, succinyl-peptide AMC, trypsin-coupled fluorescence; inhibition, % at 15 µM; 1.1% of 330,000 active; in the data active = inhibition above about 15%; inconclusive = no clear call, values can overlap the other calls
Target sequence (Q9NXA8 whole entry, looked up): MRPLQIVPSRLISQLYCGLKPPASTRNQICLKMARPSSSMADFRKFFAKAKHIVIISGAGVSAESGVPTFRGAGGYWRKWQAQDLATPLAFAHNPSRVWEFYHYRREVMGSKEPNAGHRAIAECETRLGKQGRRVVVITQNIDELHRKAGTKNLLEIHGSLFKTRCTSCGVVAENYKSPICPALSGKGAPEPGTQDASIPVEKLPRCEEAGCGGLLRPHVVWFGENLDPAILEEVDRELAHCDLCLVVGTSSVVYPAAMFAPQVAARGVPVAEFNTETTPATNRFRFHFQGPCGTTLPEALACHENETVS
E-selectin induc: induces E-selectin expression in human endothelial cells; activation, % at 7.58 µM; AID 686992; HUVEC E-selectin immunofluorescence imaging; normalized: neutral wells 0, TNF-alpha wells 100; P16581; 0.37% of 260,000 active;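 active = mean E-selectin-positive cell signal at least 10% of the positive control, reached in at least 60% of replicates, without over 20% cell loss; inconclusive = no rule given, readout overlaps actives, possibly toxicity-flagged; inactive = the rest, including those meeting only one limit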
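Assay system: HUVEC, human umbilical vein endothelial cells / Amount: 3,000 HUVEC/well / Controls: TNF-alpha positive control, DMSO neutral control / Compound dosing: single concentration / Medium: EGM-2 over gelatin coat / Evaluation: percent E-selectin-positive cells / Signal: immunofluorescence imaging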
Hits are given with their value; n = inactive; u = inconclusive; x = not tested or not shown; ! = not confirmed by another sample.

SMILES | DENV2 CPE | SIRT5 inh | E-selectin induc
COc1ccc(S(=O)(=O)N[C@H]2CC[C@H](CC(=O)NCCc3ccncc3)O[C@H]2CO)cc1 | 23 | n | n
N#Cc1cccc(OCCCN2CCC(C(O)(c3ccccc3)c3ccccc3)CC2)c1 | n | n | n
C[C@H](NC(=O)c1cc2c([nH]c3ccccc32)c(-c2ccccc2)n1)C(=O)O | n | n | n
CO[C@@H](CN(C)S(=O)(=O)c1cn(C)cn1)[C@@H](C)CN(C(=O)Nc1ccc(F)cc1)[C@@H](C)CO | 23.2 | n | n
COC(=O)[C@]12CCCCC=C1N(Cc1ccccc1)C(=O)[C@H](CC(=O)NCCCCc1ccccc1)C2 | n | 17 | n
CCCN(C)C[C@H]1Oc2ncc(C#CC3(O)CCCC3)cc2C(=O)N([C@@H](C)CO)C[C@H]1C | n | n | n
CCn1cc(C(=O)OC)c(=O)c2cc(S(=O)(=O)N(C)C3CCCCC3)ccc21 | n | 27 | n
COc1ccc(NC(=O)N(C)C[C@@H]2OCCCC[C@H](C)Oc3ccc(NS(=O)(=O)c4ccc(F)cc4)cc3C(=O)N([C@@H](C)CO)C[C@@H]2C)cc1 | n | n | n
C[C@@H]1CN([C@H](C)CO)S(=O)(=O)c2ccc(-c3cccc(C(=O)N(C)C)c3)cc2O[C@H]1CN(C)C(=O)Nc1ccc(F)cc1 | 27! | n | n
COc1cc(CO)cc(I)c1O[C@H]1C=C(C(=O)NCCO)C[C@@H](N(CC2CCCCC2)C(=O)c2cc3ccccc3oc2=O)[C@@H]1O | n | n | x
COc1ccc(NC(=O)N2CCCCN3[C@H](C2)[C@H](c2ccc(-c4ccccc4C)cc2)[C@@H]3CO)cc1 | 26.8 | n | n
C[C@@H]1CN([C@H](C)CO)S(=O)(=O)c2ccc(C#CC3CCCC3)cc2O[C@H]1CN(C)Cc1cccnc1 | n | 17 | n
C=CCN(CC=C)Cc1c(O)ccc2c(=O)c(-c3ccccc3)coc12 | n | n | x
O=C(C[C@H]1CC[C@H]2NC[C@@H](O)COC[C@@H]2O1)NCc1ccc(Oc2ccccc2)cc1 | n | n | n
COc1ccc(NC(=O)Nc2ccc3c(c2)C(=O)N([C@@H](C)CO)C[C@H](C)[C@@H](CN(C)S(=O)(=O)c2ccc(C)cc2)O3)cc1 | n | n | n
O=C(C1=COCCO1)N(Cc1nnc(-c2ccc(Cl)cc2)o1)C1CC1 | n | n | x
O=C(c1cccc(Oc2ccccc2)c1)N1CCOCC1 | n | n | n
Cc1ccc(CNC(=O)c2cc(=O)c3ccccc3o2)cc1 | n | n | x
C[C@@H]1CN([C@H](C)CO)C(=O)c2cccc(NS(=O)(=O)c3ccc(F)cc3)c2O[C@H]1CN(C)C(=O)Nc1ccc(C(F)(F)F)cc1 | n | n | n
Cc1cc(C[n+]2cc(Cl)ccc2N)c2ncccc2c1 | n | n | n
C[C@H](CO)N1C[C@H](C)[C@H](CN(C)Cc2ccc(Oc3ccccc3)cc2)Oc2c(NC(=O)c3ccc(-c4nccs4)cc3)cccc2C1=O | n | n | n
CCC(C)N1CCN(S(=O)(=O)c2ccc3ccccc3c2)CC1 (configuration not stated) | n | n | x
COc1cccc(N2CCN(C(=O)c3cccc(NC4=NC5CS(=O)(=O)CC5S4)c3)CC2)c1 (configuration not stated) | 34.8 | n | n
CC(=O)N(CCOc1ccccc1)CCOc1ccccc1 | n | n | x
CN(C)C(=O)c1cccc(-c2ccc(C3[C@H]4CNC[C@@H]3N4Cc3nccs3)cc2)c1 (some centres not stated) | n | n | n
SMILES | DENV2 CPE | SIRT5 inh | E-selectin induc
O=C(c1cccnc1)N1C[C@@H]2[C@H](c3ccccc31)[C@@H](CO)N2Cc1ccc2c(c1)OCO2 | n | n | n
CCOC(=O)c1ccc(NC(=O)c2nc[nH]c2C(=O)N(C)Cc2ccccc2)cc1 | u | x | n
O=C(Nc1cccc(Cl)c1)c1ccc2sc([C@@H]3O[C@H](CO)[C@H](O)[C@H](O)[C@H]3O)nc2c1 | n | x | n
COc1cc(/C=C/C(=O)O)cc(S(=O)(=O)NC2CCCC2)c1OC | n | n | n
CCC(=O)N(C)C[C@@H]1Oc2cc(Br)ccc2S(=O)(=O)N([C@H](C)CO)C[C@H]1C | n | n | n
Cc1ccc(C(=O)N2CCCC2)cc1S(=O)(=O)Nc1cccc(C)c1C | n | 26.2 | n
CS(=O)(=O)N1[C@@H]2Cn3c(ccc(C4=CCCCC4)c3=O)[C@H]1[C@@H](C(=O)N1CCOCC1)[C@@H]2CO | n | n | n
Cc1ccc(S(=O)(=O)N2CC[C@@H]3[C@@H](CO)N(C)c4ccc(-c5ccccc5F)cc4[C@@H]32)cc1 | n | n | n
N#C[C@@H]1[C@H](c2ccc(C#Cc3ccccc3F)cc2)[C@@H](CO)N1C(=O)C1CC1 | 81.7 | n | n
O=C(COC(=O)c1cccc(Br)c1)Nc1ccc2[nH]c(=O)[nH]c2c1 | 72.7 | n | x
C[C@@H]1CN([C@@H](C)CO)C(=O)c2cc(-c3cccc(F)c3)cnc2O[C@@H]1CN(C)C(=O)Nc1cc(F)ccc1F | 26 | n | n
Cc1nn(CCCC(=O)NCc2ccccc2)c(=O)c2nccn12 | n | n | n
CN(c1cccnc1)c1ccc(NC(=O)Cc2c[nH]c3ccccc23)cc1-c1ccc(F)c(F)c1 | n | x | n
C[C@H](CO)N1C[C@H](C)[C@H](CN(C)C(=O)Nc2ccc3c(c2)OCO3)Oc2ccc(N(C)C)cc2CC1=O | n | n | x
Cc1noc(C)c1NC(=O)Nc1ccc2c(c1)CC(=O)N([C@@H](C)CO)C[C@@H](C)[C@@H](CN(C)S(=O)(=O)c1ccccc1)O2 | n | n | n
CO[C@H]1CN(C)C(=O)c2ccc(NC(=O)c3ccccc3)cc2OC[C@H](C)NC[C@@H]1C | 39 | n | n
O=C1CCCCCCCCCC/C(=N\O)CCCO1 | n | n | n
COc1ccc(S(=O)(=O)N(C)C[C@@H]2OCCCC[C@H](C)Oc3ccc(NS(=O)(=O)c4ccc(C)cc4)cc3C(=O)N([C@H](C)CO)C[C@@H]2C)cc1 | n | 23.9 | n
COc1cccc(-c2ccc([C@H]3[C@H](CO)N4C(=O)CN(C(=O)C5CCOCC5)C[C@@H]34)cc2)c1 | n | n | n
COCCN(C[C@@H]1[C@@H](c2ccccc2)[C@H](CO)N1C(C)=O)C(=O)c1cccnc1 | n | 16.2 | n
C[C@@H]1CCCCO[C@@H](CN(C)Cc2ccc(Cl)c(Cl)c2)[C@@H](C)CN([C@H](C)CO)C(=O)c2cc(NC(=O)Nc3ccccc3)ccc2O1 | n | n | n
COc1cc(NC(=O)COC(=O)/C=C/c2ccc(OC)c(OC)c2)cc(OC)c1 | x | n | n
CCCN(C)C[C@H]1Oc2cc(C#Cc3cccc(F)c3)ccc2S(=O)(=O)N([C@@H](C)CO)C[C@H]1C | x | n | n
NC1=NC(=O)/C(=C/c2cccc(F)c2)S1 | n | n | 54
COc1ccc(S(=O)(=O)Nc2ccc3c(c2)CC(=O)N([C@@H](C)CO)C[C@H](C)[C@H](CN(C)Cc2ccc(Oc4ccccc4)cc2)O3)cc1 | n | 17 | n
Cc1c(C(=O)NCc2cccc(C(F)(F)F)c2)sc(=O)n1Cc1ccc(F)cc1 | n | x | x
COc1ccc(/C=N\NC(=O)c2cc3c(ccc4ccccc43)o2)cc1O | n | n | n
COc1ccc(C(C)=O)cc1COC(=O)c1ccc(N)c([N+](=O)[O-])c1 | n | n | x
C[C@@H]1CN([C@H](C)CO)C(=O)c2cc(NS(C)(=O)=O)ccc2O[C@@H](C)CCCCO[C@@H]1CN(C)S(=O)(=O)c1ccc(F)cc1 | n | n | n
